The source made the active and inactive calls. The calls are words filed in the database; no cut-off is given here.
Key:
A549 = assay: Antiproliferative activity against human A549 cells assessed as growth inhibition measured after 48 hrs by sulforhodamine B assay; assay type: functional; settings: A549, 48 h
Summary of the method: (§1)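 NCI protocol with minor modifications. DMSO stocks at 40 mM. Cells exposed for 48 h to serial decimal dilutions, 0.001–100 µM. GI50 in µM from at least two independent experiments, with SD.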

SW1573 [1] = assay: Antiproliferative activity against human SW1573 cells incubated for 48 hrs in presence of P-gp and CYP3A4/5 inhibitor verapamil by sulforhodamine B assay; assay type: functional; settings: SW1573, 48 h
Summary of the method: (§2)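 Wild-type and P-gp-overexpressing SW1573 cells were grown in RPMI 1640 with 1 mM glutamine, 5% FBS and antibiotics at 37 °C. Cells were exposed for 48 h to serial decimal dilutions, 0.001–100 µM, with or without 10 µM verapamil. GI50 values come from at least two independent experiments, with SD.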

SW1573 [2] = assay: (§3) Resistance factor, ratio of GI50 for antiproliferative activity against human SW1573 cells over-expressing P-gp incubated for 48 hrs in presence of P-gp and CYP3A4/5 inhibitor verapamil by sulforhodamine assay to GI50 for antiproliferative activity against human SW1573 cells incubated for 48 hrs in presence of P-gp and CYP3A4/5 inhibitor verapamil by sulforhodamine B assay; assay type: functional
Summary of the method: (§4)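 Resistance factor: GI50 in SW1573/PGP divided by GI50 in wild-type SW1573. Both came from 48 h exposure, with or without 10 µM verapamil. GI50 values are from at least two independent experiments.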

SW1573 [3] = assay: Antiproliferative activity against human SW1573 cells incubated for 48 hrs in absence of P-gp and CYP3A4/5 inhibitor verapamil by sulforhodamine B assay; assay type: functional; settings: SW1573, 48 h; summary of the method: as §2
SW1573 [4] = assay: as §3, with “hrs in absence of P-gp” for “hrs in presence of P-gp”, “by sulforhodamine B assay to” for “by sulforhodamine assay to”; assay type: functional; summary of the method: as §4
SW1573 [5] = assay: Antiproliferative activity against human SW1573 cells over-expressing P-gp incubated for 48 hrs in absence of P-gp and CYP3A4/5 inhibitor verapamil by sulforhodamine B assay; assay type: functional; settings: SW1573, 48 h; summary of the method: as §2
WiDr [6] = assay: Antiproliferative activity against human WiDr cells assessed as growth inhibition measured after 48 hrs by sulforhodamine B assay; assay type: functional; summary of the method: as §1
HBL-100 = assay: Antiproliferative activity against human HBL100 cells assessed as growth inhibition measured after 48 hrs by sulforhodamine B assay; assay type: functional; settings: HBL-100, 48 h; summary of the method: as §1
SW1573 [7] = assay: Antiproliferative activity against human SW1573 cells over-expressing P-gp incubated for 48 hrs in presence of P-gp and CYP3A4/5 inhibitor verapamil by sulforhodamine B assay; assay type: functional; settings: SW1573, 48 h; summary of the method: as §2
[8] = (§5) Cytotoxicity against human hTERT-BJ cells assessed as growth inhibition measured after 48 hrs by sulforhodamine B assay; assay type: cell-based; settings: hTERT-BJ cells
Summary of the method: as §1, with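 “modifications. Human tumour lines or fibroblasts in RPMI 1640 with 1 mM glutamine, 5% FBS and antibiotics, 37 °C, 5% CO2, low passage.” for “modifications.”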

T47D [9] = assay: Antiproliferative activity against human T47D cells assessed as growth inhibition measured after 48 hrs by sulforhodamine B assay; assay type: functional; summary of the method: as §1
HeLa [10] = assay: Anticancer activity against human HeLa cells assessed as increase in ROS production at 10 uM measured after 48 hrs by ROS-GloTM H2O2 assay; assay type: functional, cell-based
Summary of the method: (§6)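 HeLa cells in RPMI 1640 with 1 mM glutamine, 5% FBS and antibiotics, 37 °C, 5% CO2. Exposed to compound at 1 or 10 µM for 48 h. ROS (H2O2) read with a non-lytic, HRP-free luminescent kit per the manufacturer.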

HeLa [11] = assay: Antiproliferative activity against human HeLa cells assessed as growth inhibition measured after 48 hrs by sulforhodamine B assay; assay type: functional; summary of the method: as §1
[12] = Selectivity index, ratio of GI50 for Cytotoxicity against human hTERT-BJ cells to ratio of GI50 for antiproliferative activity against human A549 cells; assay type: toxicity, cell-based; settings: hTERT-BJ cells versus A549 cells, read-out: RatioGI50
[13] = Selectivity index, ratio of GI50 for Cytotoxicity against human hTERT-BJ cells to ratio of GI50 for antiproliferative activity against human HeLa cells; assay type: toxicity, cell-based; settings: hTERT-BJ cells versus HeLa cells, read-out: RatioGI50
[14] = Selectivity index, ratio of GI50 for Cytotoxicity against human hTERT-BJ cells to ratio of GI50 for antiproliferative activity against human HBL100 cells
[15] = Selectivity index, ratio of GI50 for Cytotoxicity against human hTERT-BJ cells to ratio of GI50 for antiproliferative activity against human WiDr cells; assay type: toxicity, cell-based; settings: hTERT-BJ cells versus WiDr cells, read-out: RatioGI50
[16] = Selectivity index, ratio of GI50 for Cytotoxicity against human hTERT-BJ cells to ratio of GI50 for antiproliferative activity against human T47D cells; assay type: toxicity, cell-based; settings: hTERT-BJ cells versus T47D cells, read-out: RatioGI50
hTERT-BJ = assay: as §5; assay type: cell-based; settings: htert-bj, 48 h
Summary of the method: as §1, with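 “modifications. Human tumour lines or fibroblasts in RPMI 1640 with 1 mM glutamine, 5% FBS and antibiotics, 37 °C, 5% CO2, low passage.” for “modifications.”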

WiDr [17] = assay: Potency index, ratio of GI50 for CDDP to test compound GI50 for antiproliferative activity against human WiDr cells; assay type: functional
T47D [18] = assay: Potency index, ratio of GI50 for CDDP to test compound GI50 for antiproliferative activity against human T47D cells; assay type: functional
[19] = biological target: T1, Histone deacetylase 8 (Homo sapiens) (UniProt Q9BY41); assay: Potency index, ratio of inhibition activity of trichostatin to inhibition activity of compound HDAC8 (unknown origin)
T1 sequence (whole entry): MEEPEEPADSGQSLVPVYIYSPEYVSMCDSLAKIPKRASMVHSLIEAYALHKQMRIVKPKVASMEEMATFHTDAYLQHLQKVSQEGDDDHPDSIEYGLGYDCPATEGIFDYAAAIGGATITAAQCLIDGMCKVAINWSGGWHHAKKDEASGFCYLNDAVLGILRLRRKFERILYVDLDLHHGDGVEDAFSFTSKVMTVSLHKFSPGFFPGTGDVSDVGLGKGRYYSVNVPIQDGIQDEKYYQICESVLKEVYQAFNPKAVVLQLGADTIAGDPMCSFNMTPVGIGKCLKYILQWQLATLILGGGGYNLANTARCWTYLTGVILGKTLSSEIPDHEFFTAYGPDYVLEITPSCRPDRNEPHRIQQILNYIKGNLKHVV

HeLa [20] = assay: Anticancer activity against human HeLa cells assessed as increase in ROS production at 1 uM measured after 48 hrs by ROS-GloTM H2O2 assay; assay type: functional, cell-based; summary of the method: as §6

Structure (SMILES)	GI50 (A549)	GI50 (SW1573 [1])	RatioGI50 (SW1573 [2])	GI50 (SW1573 [3])	RatioGI50 (SW1573 [4])	GI50 (SW1573 [5])	GI50 (WiDr [6])	GI50 (HBL-100)	GI50 (SW1573 [7])	GI50 at 48 h [8]	GI50 (T47D [9])	Activity (HeLa [10])	GI50 (HeLa [11])	further results
Cc1cc(=O)oc2cc(NC(=[Se])Nc3ccc(C(F)(F)F)cc3)ccc12	8.6 µM	26 µM	0.9	20 µM	1.2	24 µM	6 µM	13 µM	22 µM	32 µM	8.7 µM	Active	21 µM	–
Cc1cc(=O)oc2cc(N=C=[Se])ccc12	3.6 µM	29 µM	0.9	27 µM	1.1	29 µM	4.8 µM	5 µM	24 µM	50 µM	3.6 µM	Active	12 µM	selectivity ratio [12]: ≤ 14; selectivity ratio [13]: ≤ 14; RatioGI50 [14]: <=14; selectivity ratio [15]: ≤ 14; selectivity ratio [16]: ≤ 14
CCCOC(=[Se])Nc1ccc2c(C)cc(=O)oc2c1	37 µM	12 µM	3	16 µM	2	32 µM	42 µM	34 µM	35 µM	33 µM	41 µM	Active	23 µM	–
CCCCOC(=[Se])Nc1ccc2c(C)cc(=O)oc2c1	–	–	–	–	–	–	–	–	–	–	–	–	–	GI50 (hTERT-BJ): Nd(Insoluble)
COC(=[Se])Nc1ccc2c(C)cc(=O)oc2c1	> 100 µM	–	–	–	–	–	> 100 µM	> 100 µM	–	–	> 100 µM	–	78 µM	–
CCOC(=[Se])Nc1ccc2c(C)cc(=O)oc2c1	> 100 µM	–	–	–	–	–	> 100 µM	> 100 µM	–	–	> 100 µM	–	> 100 µM	–
Cc1cc(=O)oc2cc(NC(=[Se])Nc3ccc4c(C)cc(=O)oc4c3)ccc12	3.2 µM	9 µM	2.3	4.5 µM	12	55 µM	4.5 µM	3.5 µM	21 µM	4.9 µM	3.6 µM	–	2.9 µM	RatioGI50 (WiDr [17]): <=6; RatioGI50 (T47D [18]): <=6; Ratio [19]: 1.65; Activity (HeLa [20]): Active

— ChEMBL document CHEMBL4351017, “Selenocoumarins as new multitarget antiproliferative agents: Synthesis, biological evaluation and in silico calculations” (Eur J Med Chem, 2019)
